High-throughput results: PubChem, The Scripps Research Institute Molecular Screening Center
5HT1E ag: 5-HT1E receptor agonists, primary screen, cell-based, HTS | CHO 5-HT1E Ga15 NFAT-bla reporter, FRET; 0% DMSO wells, 100% control agonist wells | activation, % at 6 µM | actives 0.69% (n = 65,000);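 active = activation above a set limit, the screen-wide mean activation plus 3 SD, cut at about 8.5% in these data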;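 note: 100% = positive control agonist at 1 µM giving full maximal response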
S1P1 ag-PAM: S1P1 agonists and agonism potentiators, primary screen, cell-based, primary and confirmation screens, CRE-bla reporter; Sphingosine 1-phosphate receptor 1 (Homo sapiens), P21453; S1P1 CRE-bla cells, forskolin, beta-lactamase FRET, potentiator mode; S1P1 agonist co-added at EC20, 2 nM; 100% = saturating reference agonist, 0% = basal; activation, % at 9.5 µM; actives 0.57% (n = 56,000);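 active = activation above a cutoff set at the mean activation of all tested compounds plus 3 SD, cut at about 54% in these data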;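 note: forskolin at 4 µM as EC80 and the EC20 agonist is SEW2871; 100% = SEW2871 at its EC100 plus forskolin at EC80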
Target sequence (P21453 whole entry, looked up): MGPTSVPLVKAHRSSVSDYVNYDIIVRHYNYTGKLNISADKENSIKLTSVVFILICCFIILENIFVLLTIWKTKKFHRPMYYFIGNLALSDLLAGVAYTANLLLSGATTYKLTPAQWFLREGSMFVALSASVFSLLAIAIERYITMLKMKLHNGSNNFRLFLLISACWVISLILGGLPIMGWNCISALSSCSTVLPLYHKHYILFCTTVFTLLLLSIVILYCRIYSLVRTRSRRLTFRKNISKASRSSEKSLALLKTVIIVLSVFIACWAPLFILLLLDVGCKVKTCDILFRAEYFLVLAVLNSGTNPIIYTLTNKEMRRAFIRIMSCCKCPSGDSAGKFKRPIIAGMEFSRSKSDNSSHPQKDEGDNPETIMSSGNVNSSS
5HT1a antag: human 5-HT1a receptor antagonists, primary screen, cell-based, CHO, Ga15 NFAT-bla reporter; 5-hydroxytryptamine receptor 1A (Homo sapiens), P08908; CHO 5-HT1a Ga15 NFAT-bla reporter, antagonist mode; inhibition, % at 10 µM; actives 0.68% (n = 62,000);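 active = inhibition above the mean of all tested compounds plus 3 SD, cut at about 43% in these data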;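 note: receptor stimulated by 5-CT agonist at 100 nM near EC80; beta-lactamase reporter measured by ratiometric fluorescence of a cleavable substrate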
HTR1E antagonist: 5-HT1E receptor antagonists, primary screen, cell-based, HTS. 5-hydroxytryptamine receptor 1E (Homo sapiens), P28566. CHO 5-HT1E Ga15 NFAT-bla reporter, FRET, antagonist. inhibition, % at 6 µM. actives 0.99% (n = 65,000);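 active = inhibition above a set limit, the mean inhibition across every tested compound plus 3 SD, cut at about 29% in these data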;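 note: signal is the 460 over 535 nm emission ratio of beta-lactamase substrate; 0% = agonist plus DMSO wells and 100% = wells without agonist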
S1P3 ag: human S1P3 receptor agonists, primary screen, cell-based, primary and confirmation, NFAT-BLA reporter. Sphingosine 1-phosphate receptor 3 (Homo sapiens), Q99500. S1P3 NFAT-BLA reporter cells, agonism, FRET ratio; relative to 1 µM S1P, basal subtracted. activation, % at 4.5 µM. actives 0.1% (n = 60,000). AID 373, 2006;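 active = activation above the screen-wide mean plus 3 SD, cut at about 4.5% in these data, passing the limit was not always enough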
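material = human S1P3 NFAT-BLA reporter CHO cells | schedule = 4 h compound at 37 °C, 2 h substrate at RT | measured by = fluorescent BLA substrate, ex 405 nm, em 460/535 nm ratio | controls = 1 µM S1P reference | replication = primary once, confirmation triplicate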
HTR1A agonist: human 5-HT1a receptor agonists, primary screen, cell-based, CHO, Ga15 NFAT-bla reporter; CHO 5-HT1a Ga15 NFAT-bla reporter, FRET ratio; 0% basal, 100% maximal reference agonist; activation, % at 10 µM; actives 0.56% (n = 65,000);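 active = activation above the screen-wide mean activation plus 3 SD, cut at about 19% in these data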;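 note: 0% = DMSO wells and 100% = 5-CT at EC100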
Starred values were filed as active, the others as inactive; / = not tested or not shown. Hits are enriched below; roughly 3% of the tested compounds scored in any of these assays.

SMILES | 5HT1E ag | S1P1 ag-PAM | 5HT1a antag | HTR1E antagonist | S1P3 ag | HTR1A agonist
N#CC1=C(N)Oc2n[nH]c(-c3ccccc3)c2C1c1cccc(OC(=O)N2CCOCC2)c1 (configuration not stated) | 11* | -21 | 9 | 14 | -1 | 0
CCC(C)[C@H](NC(=O)Nc1ccc(C(C)=O)cc1)C(=O)OC (some centres not stated) | 0 | 14 | 14 | 10 | -2 | -2
Fc1ccc(CNc2ncnc3c2cnn3-c2ccccc2)cc1 | 1 | -30 | 12 | 17 | -1 | 0
CCOC(=O)c1ccc(NS(=O)(=O)c2cc(C)ccc2OC)cc1 | 1 | 14 | -1 | -2 | -1 | 2
O=C(NCc1ccco1)C(c1cccs1)N(C(=O)C1COc2ccccc2O1)c1cccc(O)c1 (configuration not stated) | 0 | 9 | 16 | -4 | -1 | -3
CC(CCc1ccccc1)NC(=O)CSc1nc(N)cc(N)n1 (configuration not stated) | 58* | 9 | 3 | -5 | 0 | 1
CCCOc1ccccc1C1CC(=O)Nc2cc3c(cc21)OCCO3 (configuration not stated) | 0 | -18 | 75* | 71* | -1 | -1
CC1(C)Cc2c(c(N3CCOCC3)nc3snc(Br)c23)CO1 | -1 | -32 | / | 24 | -3 | 2
CCN=c1scc(-c2ccc3c(c2)NC(=O)CO3)n1N=C1CCCC1 | 0 | 64* | -1 | 1 | -1 | -2
CCOC(=O)c1ccc(NC(=O)COC)cc1 | -1 | / | -5 | 2 | 0 | 0
CN1C(=O)CC(N2CCN(c3ccc(Cl)c(Cl)c3)CC2)C1=O (configuration not stated) | 0 | -1 | / | 40* | -5 | 4
Cc1ccc2c(C)nc(NC3=NCN(C(C)C)CN3)nc2c1 | 0 | -21 | -1 | 2 | 0 | 0
CCOC(=O)c1sc2nc(NC(=O)C3CC3)sc2c1C | 0 | -13 | -13 | 2 | 1 | 1
COc1ccc(-c2cc(C(F)(F)F)nc(SCCC(=O)N3CCOCC3)n2)cc1 | 1 | -22 | -5 | -182 | -1 | 1
O=C(CSc1nnc(-c2c[nH]c3ccccc23)o1)N1c2ccccc2CCc2ccccc21 | 0 | 56 | 32 | -1 | 0 | 2
Cc1nnc(NCc2ccco2)c2ccccc12 | -1 | 0 | -15 | -7 | -1 | -1
FC(F)(F)c1cc(-c2cccs2)nc(N2CCOCC2)n1 | -1 | -3 | 13 | 11 | -1 | 0
COc1cccc(C(c2nnnn2Cc2ccco2)N2CCN(c3cccc(C)c3C)CC2)c1OC (configuration not stated) | 2 | 4 | 52* | -22 | -1 | 3
CCS(=O)(=O)N1CCCC(C(=O)NC2CCC(C)CC2)C1 (configuration not stated) | -1 | 2 | -8 | -6 | 2 | -1
CSc1ncccc1C(=O)OCc1ccccc1F | 2 | 25 | -8 | -3 | 0 | 73*
CCCCC(=O)NC(Nc1nc(C2CC2)cs1)(C(=O)OCC)C(F)(F)F (configuration not stated) | 0 | -20 | 16 | 11 | 5.3* | 0
CC(=O)Nc1cccc(-c2csc(NCc3ccco3)n2)c1 | 0 | 9 | 4 | -13 | 1 | 0
O=S(=O)(Nc1nc2ccccc2nc1NCCN1CCOCC1)c1cccc(Cl)c1 | -1 | -1 | -1 | -5 | 0 | -1
